The target in data set [1] is 5-hydroxytryptamine receptor 1D (Homo sapiens, UniProt P28221). Description: Binding constant towards serotonin receptor subtype 5-hydroxytryptamine 1D receptor expressed in HEK 293 cells using [3H]LSD as radioligand. The class given is cell-based, HEK293.
Data set [2] has as its target T1, 5-hydroxytryptamine receptor 2C (Homo sapiens, UniProt P28335).
T1 sequence (P28335 whole entry): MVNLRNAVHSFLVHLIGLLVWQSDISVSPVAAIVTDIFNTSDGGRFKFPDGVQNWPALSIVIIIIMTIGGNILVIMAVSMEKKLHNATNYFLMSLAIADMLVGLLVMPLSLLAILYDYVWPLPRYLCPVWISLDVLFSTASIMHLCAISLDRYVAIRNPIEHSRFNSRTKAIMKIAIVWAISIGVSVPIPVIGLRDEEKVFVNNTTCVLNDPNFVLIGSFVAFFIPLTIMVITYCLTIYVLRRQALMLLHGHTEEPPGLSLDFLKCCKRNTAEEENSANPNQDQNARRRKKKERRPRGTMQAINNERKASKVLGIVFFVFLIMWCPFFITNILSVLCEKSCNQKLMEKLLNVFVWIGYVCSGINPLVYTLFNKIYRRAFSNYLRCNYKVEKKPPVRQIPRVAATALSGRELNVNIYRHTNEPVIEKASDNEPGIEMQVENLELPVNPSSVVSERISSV
Description: Binding constant towards serotonin receptor subtype 5-hydroxytryptamine 2C receptor expressed in 3T3 cells using [3H]5-HT as radioligand. In kind it is cell-based, NIH3T3.

Data set [3] has as its target 5-hydroxytryptamine receptor 7 (Homo sapiens, UniProt P34969). As to the kind of experiment: Binding constant towards serotonin receptor subtype 5-hydroxytryptamine 7 receptor expressed in CHO cells using [3H]LSD as radioligand. In kind it is cell-based.
Data set [4] concerns the target T2, 5-hydroxytryptamine receptor 6 (Homo sapiens, UniProt P50406). As to the kind of experiment: Binding constant towards serotonin receptor subtype 5-hydroxytryptamine 6 receptor expressed in HeLa cells using [3H]LSD as radioligand. In kind it is cell-based. The method, boiled down: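 Radioligand binding to human recombinant 5-HT6 receptor expressed in HeLa cells with [3H]-LSD. Values are the mean ± SEM of three independent determinations, each run in triplicate.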

The nature of data set [5]: Half-life period after intravenous administration in rat. Particulars: in vivo. In kind it is ADME, organism-based. The method, boiled down: (§1)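 Rats were dosed at 10 mg/kg in PEG/PG/WIP 40/40/20, either by oral gavage or intravenously with the same dose and formulation. Plasma concentrations were followed over 8 h. PK parameters were derived as plasma clearance, apparent terminal half-life, bioavailability and steady-state volume of distribution, reported as average ± SEM.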

Data set [6] is described as follows: Half-life period after oral administration in rat. The class given is ADME, organism-based. Particulars: in vivo. A digest of the protocol:
as §1

Data set [7] can be described thus: Bioavailability after oral administration in rat expressed as percentage. In kind it is ADME, organism-based. The following applies: in vivo. A digest of the protocol: as §1
A further data set relates to Rattus norvegicus. As to the kind of experiment: Ratio of brain/plasma concentration after oral administration in rat expressed as percentage. In kind it is ADME, organism-based. The method, boiled down: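 Rats dosed at 10 mg/kg by oral gavage in PEG/PG/WIP 40/40/20. Brain and plasma concentrations were measured, and the brain/plasma ratio is given as a percentage (average ± SEM).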

A short description of data set [8]: Volume of distribution at steady state after intravenous administration in rat. The class given is ADME, organism-based. Particulars: in vivo, read-out: Vss. The method, boiled down:
as §1

A short description of data set [9]: Partition coefficient (logD7.4). The class given is physicochemical. The following applies: octanol/water, pH 7.4.
Data set [10] has as its target T2, 5-hydroxytryptamine receptor 6. As to the kind of experiment: Antagonism assessed in a functional cAMP binding assay using 5-CT to stimulate human 5-hydroxytryptamine 6 receptor expressed in HEK 293 cells. The class given is cell-based, HEK293. Particulars: read-out: pA2 (converted). The method, boiled down: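 Human 5-HT6 receptor stably expressed in HEK-293 cells; adenylate cyclase (cAMP) activity stimulated with 5-CT. 5-CT concentration–response curves were run with increasing antagonist concentrations, and the shift was analysed by Schild analysis, n = 3.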

The nature of data set [11]: In vivo plasma clearance after intravenous administration in rat. In kind it is ADME, organism-based. The following applies: read-out: Clp. A digest of the protocol:
as §1

Data set [12] can be described thus: Dissociation constant was determined.
Data set [13] has as its target 5-hydroxytryptamine receptor 2A (Homo sapiens, UniProt P28223). Description: Binding constant towards serotonin receptor subtype 5-hydroxytryptamine 2A receptor expressed in 3T3 cells using [3H]-DOB as radioligand.

Structures are written as SMILES.

The values that follow come from ChEMBL document CHEMBL1136747, “Influence of the 5-HT6 receptor on acetylcholine release in the cortex: pharmacological characterization of 4-(2-bromo-6-pyrrolidin-1-ylpyridine-4-sulfonyl)phenylamine, a potent and selective 5-HT6 receptor antagonist” (J Med Chem, 2003).

Chain of 5-hydroxytryptamine receptor 7 (P34969 whole entry): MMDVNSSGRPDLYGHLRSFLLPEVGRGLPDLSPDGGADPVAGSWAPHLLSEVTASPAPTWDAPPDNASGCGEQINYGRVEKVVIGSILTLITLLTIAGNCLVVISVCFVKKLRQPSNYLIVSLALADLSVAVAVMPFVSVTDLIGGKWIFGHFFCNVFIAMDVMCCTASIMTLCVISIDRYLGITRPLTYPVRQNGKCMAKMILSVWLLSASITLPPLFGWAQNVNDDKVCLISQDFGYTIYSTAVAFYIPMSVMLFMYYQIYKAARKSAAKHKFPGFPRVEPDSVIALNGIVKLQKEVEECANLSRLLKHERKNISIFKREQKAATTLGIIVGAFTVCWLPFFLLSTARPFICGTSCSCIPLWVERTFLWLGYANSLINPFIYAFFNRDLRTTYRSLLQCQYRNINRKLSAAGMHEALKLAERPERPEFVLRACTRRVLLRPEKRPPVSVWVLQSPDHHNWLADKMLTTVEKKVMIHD
Chain of 5-hydroxytryptamine receptor 1D (P28221 whole entry): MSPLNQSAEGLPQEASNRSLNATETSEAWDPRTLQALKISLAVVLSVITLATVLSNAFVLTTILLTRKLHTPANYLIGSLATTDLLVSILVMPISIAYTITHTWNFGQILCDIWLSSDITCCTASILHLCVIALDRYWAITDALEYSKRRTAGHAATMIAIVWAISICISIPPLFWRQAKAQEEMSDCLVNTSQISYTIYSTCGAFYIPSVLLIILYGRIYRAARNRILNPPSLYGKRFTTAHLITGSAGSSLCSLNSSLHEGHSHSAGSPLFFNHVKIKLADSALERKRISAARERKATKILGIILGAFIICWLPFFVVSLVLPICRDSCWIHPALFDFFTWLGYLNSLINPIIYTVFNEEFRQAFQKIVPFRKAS
T2 sequence (P50406 whole entry): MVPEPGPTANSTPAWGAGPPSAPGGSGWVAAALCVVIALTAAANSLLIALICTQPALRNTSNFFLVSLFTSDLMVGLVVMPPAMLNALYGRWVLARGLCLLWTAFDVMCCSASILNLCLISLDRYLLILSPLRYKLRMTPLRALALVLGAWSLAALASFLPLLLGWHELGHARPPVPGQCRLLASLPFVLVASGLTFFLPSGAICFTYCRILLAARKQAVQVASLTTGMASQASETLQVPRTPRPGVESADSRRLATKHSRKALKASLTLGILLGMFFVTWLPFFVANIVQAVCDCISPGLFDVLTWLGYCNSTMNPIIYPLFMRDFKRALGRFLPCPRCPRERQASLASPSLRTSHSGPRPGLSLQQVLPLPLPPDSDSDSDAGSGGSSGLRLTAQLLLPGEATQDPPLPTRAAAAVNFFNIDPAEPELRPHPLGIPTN
Chain of 5-hydroxytryptamine receptor 2A (P28223 whole entry): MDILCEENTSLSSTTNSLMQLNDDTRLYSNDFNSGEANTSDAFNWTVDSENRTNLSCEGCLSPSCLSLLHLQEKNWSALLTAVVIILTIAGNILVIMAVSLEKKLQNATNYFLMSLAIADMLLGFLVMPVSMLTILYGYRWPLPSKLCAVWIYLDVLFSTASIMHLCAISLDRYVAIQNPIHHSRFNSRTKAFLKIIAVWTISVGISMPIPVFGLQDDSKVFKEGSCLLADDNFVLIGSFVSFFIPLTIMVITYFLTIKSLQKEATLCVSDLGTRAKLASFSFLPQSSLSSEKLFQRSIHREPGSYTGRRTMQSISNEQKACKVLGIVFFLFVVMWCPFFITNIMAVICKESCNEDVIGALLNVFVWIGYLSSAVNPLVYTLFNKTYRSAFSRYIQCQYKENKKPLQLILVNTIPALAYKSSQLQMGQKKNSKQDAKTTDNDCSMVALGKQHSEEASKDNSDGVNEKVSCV

As usually defined, the Ki is the dissociation constant of the complex between target and ligand, obtained from inhibition or displacement. The term half-life denotes the time in which the quantity being followed falls by half. As a reminder, the bioavailability is the share of a dose that reaches the circulation, judged against a reference dose that is usually intravenous. High values mean good availability, low ones poor availability. One may read the logD as lipophilicity at a set pH, counting ionised and neutral species. A higher logD goes with a more lipophilic compound. In general, pKa refers to the negative logarithm of the acid dissociation constant. Read a high pKa as a group that holds its proton tightly. On to `Nc1ccc(S(=O)(=O)c2cc(Br)nc(N3CCCC3)c2)cc1`, for which the Ki in [1] was above 100000 nM; in data set [2], above 10000 nM; in data set [3], above 100000 nM; in [4], 1 nM; in data set [13], 1450 nM. In addition, the results for the half-life in [5] and in data set [6] were 3.7 h and 3 h, respectively. Further, in [7], the bioavailability is 46%. For the same molecule, the Ratio in the data set with Rattus norvegicus amounted to 24%. Besides, the Vd in data set [8] came out at 1.4 L/kg. The molecule further yielded a log distribution coefficient (logD) in data set [9] of 3.3. Also, in [10], the Kb was 3.16 nM. In data set [11], the clearance came to 20 mL/min/kg. Besides, the pKa in data set [12] is below 2.
As to `CNc1cc(S(=O)(=O)c2ccc(N)cc2)cc(Br)n1`, the inhibition constant (Ki) in data set [1] was above 10000 nM; in data set [2], above 10000 nM; in data set [3], above 10000 nM; in data set [4], 2.29 nM.
In turn, `CNc1cc(S(=O)(=O)Nc2ccc(N)cc2)cc(Br)n1` showed a Ki in [4] of 42.7 nM.
Turning to `Nc1ccc(S(=O)(=O)c2cc(Br)nc(N3CCNCC3)c2)cc1`, the Ki is 1120 nM in data set [1], 20.4 nM in data set [2], above 10000 nM in data set [3] and 0.115 nM in data set [4].
In turn, `Nc1ccc(S(=O)(=O)c2cc(Br)nc(Br)c2)cc1` gave a Ki in [4] of 53.7 nM.
As for `CNc1cc(NS(=O)(=O)c2ccc(N)cc2)nc(NC)n1`, the Ki in data set [1] is above 10000 nM; in data set [2], above 10000 nM; in data set [3] it was above 10000 nM; in data set [4], 55 nM; in data set [13] it was above 10000 nM.
